From PubChem
Dynein transport: blocks dynein driven cargo transport along microtubules. AID 1381. hit rate 0.47% among 220,000. 3617.4 mouse cells, GR-EGFP nuclear translocation imaging; test concentration mostly 20 µM; stimulated with dexamethasone, 1 µM; hits give low values. z-score, hits read low;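 active means plate z-score of nuclear minus cytoplasmic receptor signal below a set negative limit, without overly bright fluorescence or cell loss, cut at about -3.5 in these data, passing the limit was not always enough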;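 further: z-score of nuclear minus cytoplasmic ring GR-EGFP intensity difference per well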
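Buffer or medium – tet-free medium with charcoal-stripped serum · Signal – automated 10x imaging of fixed Hoechst-stained cells · Also added – dexamethasone agonist, 1.0 µM final, for 30 min · Incubation – induction 48 h, compound 1 h, agonist 30 min · Read-out – GR-EGFP nuclear translocation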
CHOP UPR activ: activators of apoptotic arm of unfolded protein response (CHOP). CHO-CHOP luciferase reporter, UPR activation, luminescence; percent of tunicamycin response over DMSO baseline. activation, % at 10 µM. hit rate 0.34% among 330,000;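 active means at 10 µM dose, activation of 40% or more, normalized to positive control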
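Material: CHO-CHOP cells, stable luciferase reporter of PERK-eIF2a-CHOP signalling; quantity: 500 reporter cells seeded per well; buffer or medium: F12 medium containing 10% fetal bovine serum; compound: one dose, 10 µM in 0.5% DMSO; incubation: 6 h compound treatment, 37 °C; measured by: Steady-Glo luciferase luminescence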
Mdm2-MdmX inh: human Mdm2/MdmX binding inhibition; SaOS-2 split-luciferase Mdm2/MdmX complementation, luminescence; O15151+Q00987; AID 485346; inhibition, % at 8 µM; hit rate 3% among 330,000;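 active means inhibition of at least 50% at 8 µM in the primary screen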
Target sequence (O15151 whole entry, looked up): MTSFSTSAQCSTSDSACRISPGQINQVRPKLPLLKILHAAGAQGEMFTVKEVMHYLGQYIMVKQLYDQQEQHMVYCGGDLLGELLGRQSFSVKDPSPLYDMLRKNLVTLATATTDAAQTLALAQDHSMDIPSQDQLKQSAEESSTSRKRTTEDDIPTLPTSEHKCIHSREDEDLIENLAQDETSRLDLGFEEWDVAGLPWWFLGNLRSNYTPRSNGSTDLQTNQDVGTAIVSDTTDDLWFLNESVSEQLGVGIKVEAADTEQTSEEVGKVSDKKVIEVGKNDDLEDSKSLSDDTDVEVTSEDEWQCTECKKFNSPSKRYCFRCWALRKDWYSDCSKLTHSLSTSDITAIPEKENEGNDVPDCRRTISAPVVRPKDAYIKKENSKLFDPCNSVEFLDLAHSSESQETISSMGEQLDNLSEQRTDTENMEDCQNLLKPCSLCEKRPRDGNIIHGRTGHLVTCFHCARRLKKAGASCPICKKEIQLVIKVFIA
Target sequence (Q00987 whole entry, looked up): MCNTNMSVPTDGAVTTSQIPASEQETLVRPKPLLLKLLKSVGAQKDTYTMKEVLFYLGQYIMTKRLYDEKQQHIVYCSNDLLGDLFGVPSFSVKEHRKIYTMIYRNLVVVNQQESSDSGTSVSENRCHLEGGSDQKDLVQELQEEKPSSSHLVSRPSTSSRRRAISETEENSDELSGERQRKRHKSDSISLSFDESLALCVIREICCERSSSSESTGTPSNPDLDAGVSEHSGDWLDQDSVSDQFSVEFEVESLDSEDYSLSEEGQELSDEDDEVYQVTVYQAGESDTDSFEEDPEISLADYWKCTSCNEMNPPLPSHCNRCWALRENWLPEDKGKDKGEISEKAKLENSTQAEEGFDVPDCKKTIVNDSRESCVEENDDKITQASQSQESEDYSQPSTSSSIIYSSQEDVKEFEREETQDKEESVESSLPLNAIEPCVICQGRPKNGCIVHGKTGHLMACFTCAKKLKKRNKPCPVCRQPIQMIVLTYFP
Beta2AR agonist: agonists of human beta-2 adrenergic receptor inducing internalization. P07550. Am2.2-beta2AR cells, FAP receptor internalization, flow cytometry. response, % (concentration not given with the values). hit rate 0.43% among 340,000;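 active means response above a set limit, near 3 SD of response in nonfluorescent compounds, cut at about 42% in these data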
Mdm2 ligase inh: inhibitors of human Mdm2 E3 ubiquitin ligase; cell-based MDM2 ubiquitination luciferase reporter, 2 h; 0 = plate control, 100 = twice control, blank-subtracted; Q00987; AID 1230; hit rate 0.11% among 210,000; signal enhancement, % at 5 µM;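 active means signal enhancement of 30% or more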;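 further: luminescence tracks abundance of the self-degrading MDM2-luciferase fusion protein; higher signal means inhibition of MDM2 E3 ligase activity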
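Material: stable MDM2–luciferase fusion reporter cells / Quantity: 2000 cells/well / Dosing: single 5 µM compound dose, 0.2% final DMSO / Buffer or medium: DMEM / Schedule: 4 h cell settling then 2 h compound exposure, 37 °C / Detection: luminescence with SteadyLite reagent, 15 min at room temperature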
UPR XBP1 act: adaptive UPR (XBP1) activation; AID 463104; activation, % at 20 µM; hit rate 0.33% among 330,000; CHO-XBP1 luciferase reporter, IRE1-XBP1 UPR activation, luminescence; percent of tunicamycin response, DMSO as zero;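 active means versus positive control, 20 µM dose yields 30% or more activation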
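Material – CHO cell line with stable XBP1 luciferase reporter · Buffer or medium – F12 plus 10% FBS · Compound – single point, 20 µM final compound, 1% DMSO · Schedule – 16-18 h cell attachment at 37 °C, then 6 h compound exposure · Signal – Steady-Glo luminescence read · Benchmarks – high control tunicamycin 10 µg/mL final, low control DMSO vehicle only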
Mdm2 MdmX conf: human Mdm2/MdmX binding inhibition, confirmed | shares compounds with Mdm2-MdmX inh | luminescent assay | inhibition, % at 8 µM | hit rate 55% among 10,000 | AID 489028; in the data active means inhibition above about 40%
FLuc counter: full-length luciferase inhibition in Mdm2/MdmX counter-screen. shares compounds with Mdm2-MdmX inh. AID 504607. SaOS-2 full-length luciferase counterscreen, luminescence. inhibition, % at 8 µM. hit rate 77% among 6,200;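 active means mean inhibition at 8 µM reaching about 37%, which flags the compound as non-specific, limit read from the data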;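 further: p53-null SaOS-2 cells with luciferase driven by a doxycycline-inducible promoter; compound on cells about two nights before reading with doxycycline added after day one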
A number is an active result; i = inactive; nt = no result given. The list is not random: actives were taken first. Their share in the collection is about 3.7%.

SMILES	Dynein transport	CHOP UPR activ	Mdm2-MdmX inh	Beta2AR agonist	Mdm2 ligase inh	UPR XBP1 act	Mdm2 MdmX conf	FLuc counter
COc1ccc(C2CC(=O)N(C)c3ccccc3S2)cc1OC (centres undefined)	i	i	53	i	i	i	i	nt
O=C(Nc1ccc(SC(F)F)cc1)c1cccc2nc3ccccc3nc12	i	i	78	i	i	i	i	nt
CN1CC(=O)N(CC(=O)Nc2cccc3ccccc23)C1=O	nt	i	i	i	nt	i	nt	nt
COc1ccc(OC)c(/C=C/C(=O)OCC(=O)N2CCN(S(=O)(=O)c3ccc(C)cc3C)CC2)c1	nt	i	i	i	nt	i	nt	nt
O=C(NC1CCN(S(=O)(=O)c2ccccc2C(F)(F)F)CC1)c1ccco1	nt	i	i	i	nt	i	nt	nt
C/C(N)=C(/C#N)C(=O)COC(=O)c1cc(C)n(-c2ccc(F)cc2)c1C	i	i	79.8	i	i	i	i	nt
Cc1ccc(NC(=O)COC(=O)c2ccc(C)c(S(=O)(=O)N3CCOCC3)c2)cc1	nt	i	i	i	nt	i	nt	nt
O=S1(=O)C=C(Sc2nnc(-c3ccccc3)o2)c2ccccc21	-4.1	i	80	i	i	i	100	50
CCCn1c(N2CCC(Cc3ccccc3)CC2)nc2c1c(=O)[nH]c(=O)n2C	i	i	i	i	i	i	nt	nt
COc1cc(CNc2ncn[nH]2)ccc1OCc1cccc(C)c1	i	i	i	i	i	i	nt	nt
O=C(CNC(=O)C1(c2ccccc2)CC1)Nc1ccc(F)c(F)c1	nt	i	i	i	nt	i	nt	nt
CC(=O)c1sc2nsc(SCCN3CCCCC3)c2c1N	i	i	i	i	i	i	nt	nt
CC(C)c1ccc(CN(C)CC(O)c2ccccc2)cc1 (centres undefined)	i	i	i	i	i	i	nt	nt
CCCCCc1ccc(OCCCC[n+]2cccc(C)c2)c(CCCCC)c1	i	i	83	i	i	i	90	60
COc1ccc(OC)c(Nc2cc(-c3ccccc3)nc(N)n2)c1	i	i	69	nt	i	i	71	72
CCOC(=O)c1ccc(N2C(=O)C(C)=C(C)C2=O)cc1	i	i	62.4	i	i	i	i	nt
CCOC(=O)/C(C#N)=C1\SS/C(=C(/C#N)C(=O)OCC)S1	i	i	i	nt	nt	i	nt	nt
N#Cc1c2ccc(O)cc2n2ccccc12	i	i	76	i	i	i	73	i
Cc1nc(-c2cccnc2)sc1C(=O)N/N=C/c1ccccc1Cl	i	i	70	42	i	i	i	nt
COc1ccc(C(=O)Nc2cc3c(cc2N2CCCCC2)n(C)c(=O)n3C)cc1OC	nt	i	i	i	nt	i	nt	nt
COc1ccc(NC(=O)C/C(C)=N/NC(=O)c2cccs2)c([N+](=O)[O-])c1	nt	i	i	i	nt	i	nt	nt
O=C(NC1CCCCC1)c1ccc(CS(=O)Cc2ccc(Cl)cc2)o1 (centres undefined)	nt	i	i	i	nt	i	nt	nt
COCCn1c(C)cc(C(=O)COC(=O)c2ccc(Cl)c(S(N)(=O)=O)c2)c1C	nt	i	i	i	nt	i	nt	nt
CCCCNc1c(-c2ccc(Sc3ccc(OC)cc3)cc2)nc2cc(C)ccn12	nt	i	80	i	nt	i	i	nt
Cc1onc(-c2ccccc2Cl)c1C(=O)O/N=C(\N)c1ccc([N+](=O)[O-])o1	i	i	60.4	i	i	i	i	70.5
SMILES	Dynein transport	CHOP UPR activ	Mdm2-MdmX inh	Beta2AR agonist	Mdm2 ligase inh	UPR XBP1 act	Mdm2 MdmX conf	FLuc counter
COc1ccc2nc3cc(Cl)ccc3c(Nc3cc(C(C)C)c(O)cc3C)c2c1	i	i	94.3	i	i	i	64.0	64.1
COc1ccc([N+](=O)[O-])c(OC)c1C(=O)NC(=O)Nc1c(F)c(F)c(F)c(F)c1F	nt	i	i	i	nt	i	nt	nt
Cc1cccc(OCCN2C(=O)C(=O)c3cc(C)ccc32)c1	i	i	68.6	i	i	i	61.6	89.6
COc1ccc(-c2cc(C(F)(F)F)n3ncc(C(=O)NCC4CCCO4)c3n2)cc1OC (centres undefined)	i	i	57	i	i	i	i	nt
c1ccc2c(c1)CCN(c1ncnc3c1[nH]c1ccccc13)C2	nt	i	i	i	i	i	nt	nt
O=C1C(Cl)=C(Nc2cccc(O)c2)C(=O)N1Cc1ccccc1	i	i	52	i	i	i	i	nt
N/C(=N\OC(=O)C(c1ccccc1)c1ccccc1)c1ccccn1	i	i	77.3	58.3	i	i	i	nt
CC(C)N(C(=O)[C@H]1C[C@H](CC(=O)NCC23CC4CC(CC(C4)C2)C3)C(=O)N2CCc3c([nH]c4cc(CCC(=O)N(C)C)ccc34)[C@]12C)C(C)C	nt	i	81	i	nt	i	43	60
COc1ccc(CC(=O)Nc2ccc(-c3noc(-c4cc(OC)c(OC)c(OC)c4)n3)cc2)cc1	i	i	50.0	i	i	i	51.5	79.3
CC(C)=CC(=O)OCc1csc(CC(=O)Nc2ccccc2C)n1	nt	i	i	i	nt	i	nt	nt
Cn1c(=O)n(C)c2cc(/C=C3/NC(=O)N(Cc4ccccc4)C3=O)ccc21	i	i	51	i	i	i	i	88
C[n+]1cccc(O)c1SCc1ccccc1	nt	i	i	i	nt	i	nt	nt
O=C(NCCc1ccccc1F)c1ccc2c(c1)OCCO2	nt	i	89	i	nt	i	92	49
O=C(CSc1nc(-c2ccc(F)cc2)cc(C(F)(F)F)n1)Nc1ccc2c(c1)OCO2	i	i	60.9	i	i	i	i	75.2
Cc1ccc(C(=O)N2C(CC(=O)Nc3ccc(Cl)cc3)C(=O)NC3CCCCC32)cc1 (centres undefined)	i	i	53.8	i	i	i	54.8	i
Cc1ccc2c(c1)c1ccc3c(c1n2C)C(=O)C=CC3=O	-6.9	i	86	93	40	i	71	57
CCC/C(=C1/c2ccccc2C(=O)N1c1ccccc1)c1ccc2[nH]ccc2c1	nt	i	59	i	nt	i	52	45
O=C(Nc1ccccc1)Nc1nnc(Cc2ccc(F)cc2)s1	nt	i	i	i	nt	i	nt	nt
CCC(=O)NC(c1ccc(OC)c(OC)c1)c1cc(Cl)c2cccnc2c1O (centres undefined)	i	nt	nt	i	i	nt	nt	nt
Cn1c(=N)n(CC(=O)c2ccc(Cl)c(Cl)c2)c2ccccc21	nt	i	78	i	nt	i	73	145
O=C(NCc1cccnc1)/C(=C/c1ccc(-c2cccc(C(F)(F)F)c2)o1)NC(=O)c1ccccc1	i	i	i	i	i	i	nt	nt
